The test system of series [1] is PD-L1. The following applies: ligand in PDB 5N2F; cited from earlier work.
The subject of series [2] is human PD-L1. Particulars: binds human PD-L1; previously published; cited from earlier work.
For series [3] the following is noted: tested in clinical trials but discontinued; cited from earlier work.
The target of series [4] is PD-1–PD-L1 interaction (Homo sapiens, UniProt Q9NZQ7). Put plainly: PD-1–PD-L1 TR-FRET assay. The format is binding. The procedure, abridged: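 Test compound (from 5 mM DMSO stock, diluted in PBS) was preincubated 10 min with biotin-PD-L1 (added at 11 μg/mL) at room temperature in the dark. Eu-PD-1 (0.8 μg/mL) plus acceptor dye was then added for 1.5 h. Single doses were 5 and 25 μM final; dose-response used a 5:1 serial dilution. The 665/620 nm ratio (excitation 337 nm) was normalised to controls with and without PD-L1, in triplicate. IC50 came from nonlinear regression.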
Chain of PD-1–PD-L1 interaction (Q9NZQ7 19-238 limits assumed): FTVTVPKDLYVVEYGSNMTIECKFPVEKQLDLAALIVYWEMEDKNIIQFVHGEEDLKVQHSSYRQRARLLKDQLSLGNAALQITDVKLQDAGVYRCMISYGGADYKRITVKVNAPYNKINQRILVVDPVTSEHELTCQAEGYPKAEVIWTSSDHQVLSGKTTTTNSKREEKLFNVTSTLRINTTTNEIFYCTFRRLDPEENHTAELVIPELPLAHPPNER

The subject of series [5] is LS 180 colorectal adenocarcinoma cells bearing the K-Ras G12D mutation. Put plainly: MTT cell toxicity assay in LS 180 cells. Format: cell-based. The following applies: 48 h. An outline of the steps:
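LS 180 cells were grown in DMEM with 10% FBS at 37 °C and 5% CO2, then seeded at 5000 cells/well in DMEM with 5% FBS and left to attach for 24 h. Test compound was added at 10, 4, 1.6 or 0.64 μM final, with 0.2% DMSO, in sextuplicate, for 48 h. MTT (0.35 mg/mL final) was added for 4 h, then DMF/SDS/HCl/acetic acid stop solution overnight at room temperature. A570 was read as % survival versus no compound.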
(In general: Tetrazolium dyes change colour on reduction, which living cells bring about.)

Structures are written as SMILES.

By IC50 is commonly meant the concentration needed to halve the response being measured. Consider `Cc1c(COc2cc(F)c(CNC[C@@H](O)CC(=O)O)cc2F)cccc1-c1ccc2c(c1)OCCO2` [BMS-200], for which the IC50 in series [1] was 3.1 nM.

In the case of `Cc1c(Nc2nccc3cc(CN4CC[C@@H](O)C4)cnc23)cccc1-c1cccc(-c2nc3cc(CN4CC[C@@H](C(=O)O)C4)cc(C#N)c3o2)c1C` [INCB086550], the half-maximal inhibitory concentration (IC50) is 3.1 nM in series [2] and 5.6 nM in series [4]. The “toxicity in clinical trials (in words)” value in series [3] is given as “high toxicity”. In series [4] (5 μM), the “activity at 5 μM (in words)” value is “complete loss of activity”.

As for `C#Cc1c(F)ccc2cc(O)cc(-c3ncc4c(N5CC6CCC(C5)N6)nc(OC[C@@]56CCCN5C[C@H](F)C6)nc4c3F)c12` [MRTX1133], in series [5], the GI50 result is “submicromolar”.

The values are drawn from publication PMC12646499 (Journal of Chemical Information and Modeling, 2025).
